High-throughput results from PubChem BioAssay.
Only some compounds are listed: those with a hit (about 1.9% of all), similar ones and a draw of the others.
IMP-1 inh: blocks Pseudomonas aeruginosa IMP-1 metallo-beta-lactamase; 290,000 tested, 0.45% active; purified IMP-1, nitrocefin hydrolysis, epi-absorbance fluorescence; inhibition, % at 5.6 µM;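 active = inhibition above the mean plus 3 SD of all compounds in the same screening run, cut at about 4.5% in these data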;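 note: 0% = IMP-1 with DMSO and 100% = DMSO wells lacking enzyme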
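Assay system: purified recombinant IMP-1 beta-lactamase. Input: IMP-1 0.2 nM before substrate addition. Buffer or medium: Zinc- and detergent-supplemented HEPES buffer, pH 7.1. Schedule: 25 °C, 15 min preincubation, 25 min reaction. Signal: Epi-absorbance fluorescence, 480 nm excitation, 530 nm emission. Evaluation: percent inhibition from optical density relative to buffer-blank wells.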
NadD block: inhibitors of Staphylococcus aureus NadD | inhibition, % at 20 µM | 360,000 tested, 0.78% active | purified NadD enzyme, colorimetric absorbance read-out; in the data active = inhibition above about 26%
VIM-2 inh: inhibitors of Pseudomonas aeruginosa VIM-2 metallo-beta-lactamase; purified VIM-2, nitrocefin hydrolysis, epi-absorbance fluorescence; inhibition, % at 5.6 µM; 290,000 tested, 0.89% active;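 active = inhibition above the mean of all tested compounds plus 3 SD, cutoff set per screening run, cut at about 7.5% in these data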;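 note: red hydrolysis product quenches plate fluorescence so inhibitors raise well fluorescence; 0% = enzyme with DMSO and 100% = DMSO without enzyme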
HCV core dimer: blocks dimerization of HCV core protein | 300,000 tested, 0.33% active | AID 1899 | inhibition, % at 5 µM | TR-FRET GST/Flag-core106 dimerization, 1536-well;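 active = inhibition above the mean of all tested compounds plus 3 SD, set per screening campaign, cut at about 45% in these data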
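Assay system: GST-tagged and Flag-tagged HCV core protein residues 1-106 / Times: compound-protein-antibody incubation 4 h at 22.5 °C / Signal: time-resolved FRET, ex 340 nm, em 617 and 671 nm / Evaluation: % inhibition based on acceptor/donor emission ratio / Benchmarks: wells lacking GST-core106 and wells with excess unlabelled core106 / Repeats: singlicate, one well per compound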
NadD inh conf: confirmation of Staphylococcus aureus NadD inhibitors; shares compounds with NadD block; purified S. aureus NadD, colorimetric enzyme assay; inhibition, % at 20 µM; 2,000 tested, 13% active; in the data active = inhibition mostly above about 42%, no sharp cut-off; inactive = mostly below about 42%
* = called active by the depositor; . = no result shown.

SMILES	IMP-1 inh	NadD block	VIM-2 inh	HCV core dimer	NadD inh conf
Cc1ccc(NC(=O)c2ncn(CCCN(CCCn3cnc(C(=O)Nc4ccc(C)c(C)c4)n3)Cc3ccc4[nH]ccc4c3)n2)cc1C	.	39*	.	.	32
Cc1cccc(/C=C2/Sc3ccc(C(=O)NCCN4CCCC4)cc3NC2=O)c1	0	12	6	-12	.
Cc1ccc(N2CC(C(=O)N3CCCCC3)CC2=O)cc1C (stereo not drawn)	-1	3	-2	-8	.
CCOC(=O)C1CCCN(C2=NC(=O)/C(=C/c3ccc(OC)cc3)S2)C1 (stereo not drawn)	-3	-3	-4	0	.
COC(=O)C1C(c2ccc(N(C)C)cc2)C(C(=O)OC)S(=O)(=O)CS1(=O)=O (stereo not drawn)	-3	3	-3	-2	.
O=C1NC[C@H](Cc2ccccc2)N(C[C@H]2CCCN2C[C@H](Cc2ccccc2)N2C[C@H](Cc3ccc(O)cc3)N(CC3CCCCCC3)C(=O)C2=O)C1=O	.	31*	.	.	48*
COc1cccc(C2C3=C(N=c4s/c(=C\c5cccc(O)c5)c(=O)n42)c2ccccc2CC3)c1OC (stereo not drawn)	-3	40*	-2	27	11
COc1ccc(C2=NN(C(=O)CCC(=O)O)C(c3ccccc3)C2)cc1 (stereo not drawn)	-2	1	-2	.	.
Cc1cc(C2C(C#N)=C(N)Oc3n[nH]c(C)c32)c(C)s1 (stereo not drawn)	-2	-5	-2	0	.
Cc1cccc(N2CC(C(=O)Nc3nnc(SCCN4CCOCC4)s3)CC2=O)c1 (stereo not drawn)	-2	27*	-4	36	20
CC(C)c1ccc(/C=N/NC(=O)c2nnn(-c3nonc3N)c2CSC2=NCCS2)cc1	-5	32*	-2	7	22
CSc1cccc(NC(=O)CNC(=O)c2ccc3c(c2)OCO3)c1	.	-2	.	-2	.
COc1ccccc1-c1cc2nc(-c3ccccc3)cc(N3CCN(C(=O)c4ccco4)CC3)n2n1	.	41*	.	.	31
CCCCC(CC)C(=O)Nc1cc(C(=O)NCCC)ccc1N1CCC2(CC1)CC(c1cccc(Br)c1)=NO2 (stereo not drawn)	.	31*	.	3	4
CN(C)C1=C(Cl)C(=O)N(c2ccc(Cl)c(Cl)c2)C1=O	0	3	0	3	.
CC(C)n1c(=S)[nH]c2scc(-c3cccs3)c2c1=O	4	30*	-3	65*	67*
Nc1cc(=O)[nH]c(SCC(=O)N2CCN(S(=O)(=O)c3ccc4ccccc4c3)CC2)n1	-4	11	-3	13	.
CC(C)C[C@@H](CN1CCC[C@H]1CN1C(=O)C(=O)NC[C@@H]1Cc1ccc(O)cc1)N1C[C@H](Cc2ccccc2)N(CC2CCCCCC2)C(=O)C1=O	.	38*	.	.	32
O=C(c1ccccc1NS(=O)(=O)c1cccc(C(F)(F)F)c1)N1CCc2ccccc21	-1	5	-1	15	.
CCCN(C(=O)c1ccc([N+](=O)[O-])c(C)c1)c1c(N)n(Cc2ccccc2)c(=O)[nH]c1=O	.	0	.	.	.
CCOC(=O)c1ccc(-c2ccc(N3C(c4ccsc4)=Cc4ccc(F)cc4C3c3c[nH]c4ccc(C#N)cc34)cc2)cc1F (stereo not drawn)	.	30*	.	.	10
O=C(NCc1nnnn1-c1ccc(F)cc1)c1ccc2c(c1)OCO2	.	-6	.	.	.
CCN(c1ccccc1)S(=O)(=O)c1cc(C(=O)Oc2ccc3c(C)cc(=O)oc3c2)ccc1C	-2	0	-6	18	.
Fc1ccccc1Oc1nc(-c2ccncc2)nc2ccccc12	-1	-5	0	1	.
COc1cc(C#Cc2c(-c3cncn3C)n(C)c3ccc(-c4ccc5cc[nH]c5c4)cc23)cc(OC)c1	.	39*	.	.	47
SMILES	IMP-1 inh	NadD block	VIM-2 inh	HCV core dimer	NadD inh conf
O=C(COC(=O)c1c2c(nc3ccccc13)/C(=C\c1ccco1)CC2)NC1CCCC1	.	64*	.	.	51*
COc1ccc(-c2cc(C(F)(F)F)c3c(n2)sc2c(O)cc(=O)[nH]c23)c(OC)c1	-3	30*	-1	48*	45
O=C(O)CN1C(=O)c2cccc3c(Br)ccc1c23	-2	-8	0	2	.
Nc1ccc(Cc2ccc(N)c(O)c2)cc1O	-3	37*	-3	.	25
O=C(N/N=C/c1ccccn1)c1cc(-c2ccc(Cl)cc2)nc2ccccc12	-3	31*	-3	12	6
COC(=O)Cn1c(=NC(=O)c2cc(-c3cccs3)nc3ccccc23)sc2cc(S(N)(=O)=O)ccc21	-4	31*	1	-32	16
Nc1[nH]c(C(=O)c2ccc(Br)cc2)c(-c2ccc(Br)cc2)c1C(=O)NCCc1c[nH]c2ccccc12	.	50*	.	.	39
CCn1c2ccccc2c2cc(NC(=O)COC(=O)c3ccc(NC(=O)CC#N)cc3)ccc21	.	64*	.	74*	40
N/C(=N\N=C\c1ccnc2ccccc12)SC1CC(=O)N(c2ccc(Br)cc2)C1=O (stereo not drawn)	-3	46*	-2	12	7
COc1ccc2c(CN3CCCCCCC3)cc(=O)oc2c1	.	-8	.	.	.
COc1cc(Cl)c(C)cc1NC(=O)CSc1sc2c(O)cc(=O)[nH]c2c1C#N	-2	42*	0	-26	27
O=C(NCCc1ccccc1C(F)(F)F)C1CCC(=O)N(CCCN2CCCC2=O)C1 (stereo not drawn)	-2	-5	-3	0	.
Cc1cc(-c2cc(N)n(-c3ccccc3)n2)c(C)n1C1CCCC1	-6	32*	-1	27	12
CC(Oc1cc2oc(=O)c3c(c2cc1Cl)CCCC3)C(=O)NCc1ccccn1 (stereo not drawn)	-5	2	6	-2	.
Cc1cc(N2CCN(C)CC2)ccc1NC(=O)c1cccc(S(=O)(=O)N2CCc3ccccc3C2)c1	-2	8	-1	-2	.
COc1ccc(-c2nn3c(-c4ccccc4)nnc3s2)cc1	-4	2	-1	7	.
CN(C)S(=O)(=O)c1cc(NC(=O)CN2CCc3ccccc32)ccc1Cl	-3	39*	-4	35	40
CCC(C)(C)C1CCC2(CC1)NC(=O)N(CC(=O)NC(C)CCc1ccccc1)C2=O (stereo not drawn)	.	48*	.	.	-21
Cc1cccc(NC(=O)C(C)OC(=O)CNC(=O)C2CCCCC2)c1 (stereo not drawn)	.	4	.	.	.
O=C(C[n+]1ccccc1)N/N=C/c1ccc(C(=O)O)cc1	.	8	.	.	.
COc1ccc(CCN2CC(C(=O)NCc3nc4ccccc4n3C)CCC2=O)cc1 (stereo not drawn)	-1	-3	0	-3	.
